Data reported in PMC10041999 (Journal of chemical information and modeling, 2022).

Molecular target: T1, VapC1 (Haemophilus influenzae, UniProt Q4QNL7)
T1 sequence (Q4QNL7 1-134): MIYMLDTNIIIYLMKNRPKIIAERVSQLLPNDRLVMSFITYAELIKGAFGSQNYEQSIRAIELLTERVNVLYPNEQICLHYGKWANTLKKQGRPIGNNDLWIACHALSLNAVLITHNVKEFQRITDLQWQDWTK
Assay: Biochemical VapC1 ribonuclease activity assay
Set-up: species or system nontypeable Haemophilus influenzae
In short: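 Purified VapC1 (296 nM final) was preincubated with test compound, aurintricarboxylic acid positive control or DMSO for 30 min at room temperature in 1X RNaseAlert reaction buffer. Custom RNA substrate (5' Cy5, 3' Iowa Black RQ quencher; 100 nM final) was then added. Fluorescence (Ex 618, Em 671 nm) was read immediately and at 75 min. Activity was taken as the change between readings. Concentration-response used eleven concentrations.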

For `Clc1ccc(C(c2ccc(Cl)cc2)n2cc[n+](C[C@@H](OCc3ccc(Cl)cc3Cl)c3ccc(Cl)cc3Cl)c2)cc1` [NCGC00015233], the “VapC1 inhibitor (result in words)” value was “confirmed VapC1 inhibtors”.
